Experimental findings from ChEMBL document CHEMBL4145474, “Discovery of novel piperonyl derivatives as diapophytoene desaturase inhibitors for the treatment of methicillin-, vancomycin- and linezolid-resistant Staphylococcus aureus infections” (Eur J Med Chem, 2018) are described below.

pIC50: −log10 of the molar value. The source made the active and inactive calls. The calls are words filed in the database; no cut-off is given here.

Assay [1] has as its target T1, 4,4'-diapophytoene desaturase (4,4'-diaponeurosporene-forming) (Staphylococcus aureus (strain Newman)) (UniProt O07855).
T1 sequence (whole entry): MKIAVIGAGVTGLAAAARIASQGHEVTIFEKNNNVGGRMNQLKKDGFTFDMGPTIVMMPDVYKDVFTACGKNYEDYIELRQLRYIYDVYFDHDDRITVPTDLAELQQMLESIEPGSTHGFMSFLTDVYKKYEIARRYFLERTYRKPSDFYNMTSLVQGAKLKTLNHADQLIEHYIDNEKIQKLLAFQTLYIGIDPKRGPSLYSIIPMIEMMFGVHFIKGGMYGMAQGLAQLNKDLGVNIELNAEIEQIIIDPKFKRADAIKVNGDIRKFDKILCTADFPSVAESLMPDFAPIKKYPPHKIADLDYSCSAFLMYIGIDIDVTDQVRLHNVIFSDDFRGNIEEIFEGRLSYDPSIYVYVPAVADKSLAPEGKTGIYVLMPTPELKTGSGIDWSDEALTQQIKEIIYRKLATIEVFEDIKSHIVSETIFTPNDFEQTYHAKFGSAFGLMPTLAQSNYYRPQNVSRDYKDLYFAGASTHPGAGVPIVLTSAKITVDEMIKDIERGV
The assay is described as follows: Inhibition of CrtN in methicillin-resistant Staphylococcus aureus USA300 LAC assessed as bacterial survival after 6 hrs by human whole blood assay (reference value: 14.33%). In outline:
(§1)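 Overnight cultures spun, resuspended in sterile PBS at 1 × 10⁷ CFU/mL, then mixed 1:10 with fresh whole blood from healthy human volunteers (final 1 × 10⁶ CFU/mL). Incubated 6 h at 37 °C; surviving CFU counted by plating dilutions on TSA. Two independent experiments.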

The test system of assay [2] is Staphylococcus aureus. The assay can be described thus: Antibacterial activity against wild type Staphylococcus aureus Newman infected in BALB/c mouse assessed as decrease in bacterial load in mouse liver at 0.1 mg, ip bid administered 4.5 days after 6 hrs bacterial infection measured after 90 hrs relative to control. The class given is functional. In short, it runs like this: (§2)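 Female BALB/c mice, 6-8 weeks old, infected retro-orbitally with 2.2 × 10⁷ CFU S. aureus Newman. Intraperitoneal dosing in 12 intervals: pre-treatment groups received a total of 50 or 200 mg/kg starting before infection; post-treatment groups received a total of 39 or 156 mg/kg starting 6 h after infection. Vehicle was ddH₂O. At 90 h post-infection, liver or kidney was homogenized in PBS/0.01% Triton X-100 and plated on TSA for CFU.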

In assay [3] the test system is Staphylococcus aureus. The assay is described as follows: Inhibition of pigmentation in methicillin-resistant Staphylococcus aureus USA400 MW2 after 48 hrs by spectrophotometric method. In kind it is functional, organism-based. Conditions: USA400 MW2, 48 h. In short, it runs like this: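 Bacteria grown in 4 mL TSB for 48 h at 37 °C with compound serially diluted from DMSO, in duplicate; DMSO vehicle control and non-pigmented CrtN mutant as reference. Cells from 3 mL of culture washed twice with 0.01 M PBS and pigment extracted into methanol. Absorbance read at 450 nm; IC50 fitted from the concentration series.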

Assay [4] has as its target T2, 4,4'-diapophytoene desaturase (4,4'-diaponeurosporene-forming) (Staphylococcus aureus (strain Mu50 / ATCC 700699)) (UniProt Q99R76).
T2 sequence (whole entry): T1 sequence (whole entry)
The assay is described as follows: Inhibition of CrtN in vancomycin-intermediate methicillin-resistant Staphylococcus aureus Mu50 assessed as bacterial survival after 6 hrs by human whole blood killing assay (reference value: 8.66%). The following applies: Staphylococcus aureus subsp. aureus Mu50. In short, it runs like this: as §1

The test system of assay [5] is Staphylococcus aureus. The assay can be described thus: Antibacterial activity against wild type Staphylococcus aureus Newman infected in BALB/c mouse assessed as decrease in bacterial load in mouse liver at 0.4 mg, ip bid administered 4.5 days […] bacterial infection measured after 90 hrs relative to control. The class given is functional. In short, it runs like this:
as §2

Assay [6] concerns Staphylococcus aureus. The assay is described as follows: Antibacterial activity against methicillin-resistant Staphylococcus aureus USA300 LAC assessed as decrease in bacterial survival at 1 uM after 24 hrs by H2O2 killing assay. The class given is functional, organism-based.
For assay [7], the system named is Staphylococcus aureus. The assay is described as follows: Inhibition of pigmentation in wild type Staphylococcus aureus Newman after 48 hrs by spectrophotometric method. The class given is functional, organism-based. In outline:
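S. aureus Newman was grown in TSB 48 h at 37 °C with a concentration series of compound in DMSO, in duplicate. Controls were a DMSO vehicle and a nonpigmented CrtN mutant. Cells were washed twice in 0.01 M PBS and pigment extracted in methanol. A450 was measured and IC50 derived by curve fitting.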

One may read the pIC50 as −log10 of the IC50, conventionally taken in molar units. On to `CN(C/C=C/C=C/c1ccc(C(F)(F)F)cc1F)Cc1ccc2c(c1)OCO2.Cl`, for which the values for the Survival in assay [1] and in assay [4] were 1.57% and 0.28%, respectively. The results for the Activity with Staphylococcus aureus [2] and in the assay with Staphylococcus aureus [5] were 1.53 deltalog10CFU and 1.9 deltalog10CFU, respectively. The pIC50 in the assay on Staphylococcus aureus [3] is 8.12; with Staphylococcus aureus [7], 8.40. Further, the outcome in the assay on Staphylococcus aureus [6] was inactive.
